HKDC1 inhibitor: HKDC1 hexokinase inhibitors, primary screen, biochemical, fluorescence, uHTS; Q2TB90; recombinant HKDC1, G6PDH/diaphorase resazurin coupled fluorescence; inhibition, % at 20 µM; actives 0.16% (n = 340,000); AID 493160, 2011;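 active = inhibition above about 35% when tested at 20 µM, limit read from the data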;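 note: plate controls were DMSO wells with enzyme for no effect and DMSO wells lacking enzyme for full effect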
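Material: recombinant HKDC1 hexokinase; Amount: HKDC1 at 5 µg/mL; Medium: Tris pH 8.0 buffer with MgCl2, Tween-20, BSA, BME; Schedule: 90 min reaction incubation at room temperature, dark; Technique: coupled resazurin fluorescence, excitation 525 nm, emission 613 nm.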
Diaphorase inh: diaphorase inhibitors and chemical oxidizers, primary screen, counter-screen for diaphorase-coupled primary assays, biochemical, uHTS, resorufin fluorescence | diaphorase resazurin-to-resorufin fluorescence, NADH, 16 min; bacterial (C. kluyveri) enzyme, not human | inhibition, % at 20 µM | actives 0.69% (n = 190,000) | AID 1217, 2008;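 active = primary screen inhibition at 20 µM above a set limit, cut at about 50% in these data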;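 note: plate controls were DMSO with full reaction for no effect and wells lacking NADH for full effect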
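System: Bacterial diaphorase enzyme (C. kluyveri) | Incubation: 16-min room-temperature incubation before reading | Benchmarks: No-NADH positive control and DMSO neutral control | Measured by: Resorufin fluorescence 544/590 nm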
G6PDH counter: L. mesenteroides G6PDH inhibitors, counter-screen for G6PDH-coupled screening assays, biochemical, Leuconostoc mesenteroides enzyme. glucose-6-phosphate dehydrogenase [Leuconostoc mesenteroides]. Purified L. mesenteroides G6PDH, diaphorase/resazurin coupled fluorescence, 45 min. inhibition, % at 5 µM. actives 0.12% (n = 200,000). AID 1020, 2008; in the data active = inhibition above about 50%
PfG6PD inh: PfG6PD enzyme inhibitors, primary screen, biochemical, fluorescence intensity, uHTS. PfGluPho enzyme, NADPH resazurin-diaphorase fluorescence. AID 504690, 2011. actives 0.78% (n = 350,000). inhibition, % at 20 µM;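 active = inhibition reaching at least a set limit at 20 µM in the primary screen, cut at about 59% in these data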;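 note: 0% = DMSO wells with substrate and 100% = DMSO wells lacking glucose-6-phosphate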
Active calls of the source: *; / = not tested or not shown. An excerpt weighted towards active compounds, which were near 1.3% of everything screened.

SMILES	HKDC1 inhibitor	Diaphorase inh	G6PDH counter	PfG6PD inh
O=C(COC(=O)c1cccc2c1C(=O)c1ccccc1C2=O)NC1CCCCC1	10.6	23.5	-20.0	-17.7
C/C(CCc1ccc2c(c1)OCO2)=N\NC(=O)c1ccccc1	-5.1	10.1	2.4	1.8
NC(=S)n1[nH]c(-c2ccc([N+](=O)[O-])cc2)c(N=Nc2ccccc2[N+](=O)[O-])c1=O	-2.7	27.3	8.2	-3.4
Cc1ccn2c(/C=N/OCc3ccc(F)cc3)c(-c3ccc(Cl)cc3)nc2c1	2.0	9.3	6.8	1.4
O=C1c2ccccc2C(=O)N1/N=C/c1ccc(O)c(O)c1	-1.5	51.6*	12.1	-22.7
NC(=S)n1[nH]c(-c2ccc([N+](=O)[O-])cc2)c(N=Nc2cccc([N+](=O)[O-])c2)c1=O	-5.4	79.4*	0.1	29.2
COc1ccc(C(NC(C)=O)c2cc(Cl)c3cccnc3c2O)cc1OC (configuration not stated)	-22.1	66.5*	10.0	18.3
COc1ccc2c(c1OC)C(=O)OC2C1c2c(cc3c(c2OC)OCO3)CCN1C (configuration not stated)	3.7	30.2	8.1	4.6
COc1ccc(-c2cn3ccccc3n2)cc1OC	-1.8	13.6	-4.6	5.0
Cc1ccc(-c2n[nH]c(=S)n2/N=C/C=C\c2ccccc2[N+](=O)[O-])cc1	-1.5	66.2*	-6.9	17.6
CC(C)CC(=O)NC(=S)Nc1sc2c(c1C(N)=O)CCC2	8.3	28.2	7.5	-11.0
COc1ccc(CCNC(=O)CSc2nc3[nH]ncc3c(=O)n2-c2ccc(Cl)cc2Cl)cc1OC	25.8	73.4*	1.6	48.3
O=C(O)COc1ccccc1C(Nc1ccccn1)c1cc(Cl)c2cccnc2c1O (configuration not stated)	-10.2	51.1*	17.4	-26.2
O=C(/C=C/c1ccco1)Nc1cccc2cccnc12	21.1	63.3*	-7.6	10.8
CN=C1C([N+](=O)[O-])=CC=C2C1=NC1(CCCCC1)N2O	-12.0	71.5*	39.9	-14.3
COc1ccc(OC)c(-n2c(-c3cc(-c4ccc(F)cc4)n[nH]3)n[nH]c2=S)c1	-3.0	28.2	-5.5	39.7
CCCCC[n+]1ccn(C2=C([O-])c3ccccc3C(=O)/C2=N\S(=O)(=O)c2ccccc2)c1	-1.8	5.7	54.9*	1.9
COC(=O)C1=C(C)N(CCCC(=O)O)C(=O)NC1c1cc2c(cc1[N+](=O)[O-])OCO2 (configuration not stated)	3.7	38.2	16.6	17.5
N#Cc1sc2nc(-c3ccccc3)cc(-c3ccco3)c2c1N	23.3	62.5*	-39.5	27.8
OCCN1CCN(Cc2cc(Cl)c3cccnc3c2O)CC1	-0.3	68.7*	52.7*	18.4
CCc1nnc(NC(=O)c2cc(Cl)ccn2)s1	5.3	/	/	17.4
S=C(Nc1ccc2nc(-c3ccccn3)c(-c3ccccn3)nc2c1)N1CCCCCC1	14.9	28.0	39.8	1.9
CC1CCC(C(=O)NC(C(=O)NCCc2ccc(S(N)(=O)=O)cc2)C(C)C)CC1 (configuration not stated)	-3.1	/	/	-1.9
O=C(Nc1cccc(F)c1)NC1(C(=O)NCC2CCCO2)CCCCC1 (configuration not stated)	-5.2	/	/	-0.8
COc1cccc2c1NC(C(=O)O)C1CC=CC21 (configuration not stated)	12.4	92.6*	11.9	11.0
SMILES	HKDC1 inhibitor	Diaphorase inh	G6PDH counter	PfG6PD inh
S=C(Nc1ccc2nsnc2c1)N1CCCCC1	2.5	66.2*	49.7	-19.1
O=C(Nc1cccc(N=Cc2cc(Br)cc(Br)c2O)c1)c1ccco1	18.1	55.0*	39.4	31.6
COc1ccc(C(=O)OCC(=O)NCc2ccc3c(c2)OCO3)cc1S(=O)(=O)N1CCOCC1	-3.6	/	/	-12.7
O=c1nc2s/c(=C\c3ccc(-c4ccccc4[N+](=O)[O-])o3)c(=O)n2nc1-c1ccccc1	16.6	68.9*	31.9	22.9
N#Cc1ccc(NC(=S)NC(=O)C2CC2)cc1	/	/	/	-7.0
O=C(/C=C/c1ccco1)NCC1CCCO1 (configuration not stated)	-2.9	8.9	0.6	16.7
CCCC[n+]1ccn(C2=C([O-])c3ccccc3C(=O)/C2=N\S(=O)(=O)c2ccccc2)c1	-8.6	12.0	56.3*	10.2
O=C(Cc1ccccc1)N/N=C/c1cc(Br)cc(Br)c1O	-15.9	/	/	-47.5
Cc1cccc(NC(=O)CCC(=O)OCC(=O)c2ccc(Oc3ccc([N+](=O)[O-])cc3)cc2)c1	5.2	66.9*	-2.0	-1.1
N#Cc1sc2nc3c(c(-c4ccco4)c2c1N)CCCC3	4.4	51.7*	8.1	2.5
CCCn1c(N)c(C(=S)NC(=O)C2CC2)c(=O)n(C)c1=O	-5.7	51.6*	-9.9	7.2
O=C(NCC(c1ccco1)N1CCc2ccccc2C1)c1cccc(Br)c1 (configuration not stated)	-1.9	/	/	16.1
N#Cc1cccc(N=c2ssnc2Cl)c1	-13.3	27.7	4.1	80.0*
C/C(=N/NC(=O)c1cc(O)c(O)c(O)c1)c1ccc([N+](=O)[O-])cc1	19.1	75.2*	8.6	38.0
O=C(O)c1cc2nc(-c3ccccc3)cc(-c3ccccc3)n2n1	10.9	59.3*	23.2	-2.7
CC(C)C1C(=O)N(Cc2cn(CC3CCCCC3)nn2)CCS(=O)(=O)N1Cc1ccc(-c2ccncc2)cc1 (configuration not stated)	/	/	/	1.8
Cc1ccc(NC(=S)Nc2cccc3cnccc23)cc1C	8.6	39.1	55.9*	53.4
O=C(COC(=O)c1ccccc1O)Nc1cccc2ccccc12	-5.1	/	/	-8.0
COc1ccc(/C=N/NC(=O)c2nnn(-c3nonc3N)c2-c2cccs2)cc1OC	0.3	/	/	-11.6
O=C(NNC(=S)NC(=O)c1ccccc1[N+](=O)[O-])c1ccccc1O	-27.8	59.3*	5.4	-44.4
NC(=S)NNc1cccc2cccnc12	6.6	71.5*	39.0	48.9
O=C1NC(=O)C2(CCCc3c([N+](=O)[O-])cccc32)N1 (configuration not stated)	/	/	/	-8.2
COc1ccc(-n2c(=S)[nH]c3c(oc4ccccc43)c2=O)cc1	12.3	68.5*	4.0	40.1
S=C(Nc1cccc(Cl)c1)Nc1cccc2cnccc12	18.2	44.9	27.2	95.4*
COc1ccc(-n2ccnc2SCC(=O)NC2CCCC2)cc1	-0.5	/	/	9.2
SMILES	HKDC1 inhibitor	Diaphorase inh	G6PDH counter	PfG6PD inh
Oc1ccc(Cl)cc1C=Nc1ccc2c3c(cccc13)CC2	5.2	60.2*	34.1	39.8
Cc1oc2c(O)c(O)ccc2c(=O)c1-c1cnn(-c2ccccc2)c1	9.3	70.0*	14.9	-12.2
COc1ccc(C(=O)NNC(=O)C23CC4CC(CC(C4)C2)C3)cc1OC	-2.7	/	/	-1.3
Cc1cccc(CS(=O)(=O)c2ncc(CO)n2C)c1	-6.0	/	/	24.0
CCC(Cc1ccccc1)NC(=O)C1CCN(S(=O)(=O)c2ccc3c(c2)CC(C)N3C(C)=O)CC1 (configuration not stated)	-4.4	/	/	-9.8
Oc1ccc2[nH]ccc2c1	2.0	25.4	55.9*	2.2
CCc1ccc(S(=O)(=O)/N=C2\C=C(NS(=O)(=O)c3ccccc3)C(=O)c3ccccc32)cc1	28.5	/	/	23.5
CCC(C)Sc1cc(C)c(C#N)c2nc3ccccc3n12 (configuration not stated)	4.0	51.7*	15.3	11.2
O=C(CC1(CC(=O)N2CCOCC2)CCCC1)Nc1ccc(F)cc1	-6.1	/	/	12.6
